Reference: BindingDB's records for doi:10.1016/j.ejmech.2009.05.023 (Sun Yat-Sen University, 2009)

Target: T1, Polyphenol oxidase 2 (Agaricus bisporus, UniProt O42713)
T1 sequence (O42713 whole entry): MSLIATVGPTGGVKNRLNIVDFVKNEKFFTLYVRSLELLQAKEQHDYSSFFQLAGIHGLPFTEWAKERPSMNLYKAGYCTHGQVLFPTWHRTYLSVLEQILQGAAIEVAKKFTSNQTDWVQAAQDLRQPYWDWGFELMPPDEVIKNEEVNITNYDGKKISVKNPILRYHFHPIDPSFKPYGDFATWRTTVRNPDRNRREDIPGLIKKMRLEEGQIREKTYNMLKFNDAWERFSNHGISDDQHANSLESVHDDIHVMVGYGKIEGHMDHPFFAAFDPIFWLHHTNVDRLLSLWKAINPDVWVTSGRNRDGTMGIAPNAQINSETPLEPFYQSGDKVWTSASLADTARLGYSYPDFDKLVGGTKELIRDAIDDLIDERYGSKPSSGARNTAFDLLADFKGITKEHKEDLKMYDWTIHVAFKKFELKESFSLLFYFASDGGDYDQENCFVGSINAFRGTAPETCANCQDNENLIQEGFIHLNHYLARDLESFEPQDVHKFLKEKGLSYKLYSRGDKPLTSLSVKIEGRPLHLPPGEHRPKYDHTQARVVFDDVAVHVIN
Experiment: Inhibition of mushroom tyrosinase
Summary of the method: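 Mushroom tyrosinase diphenolase assay: 1 mL reaction with 0.5 mM L-DOPA in 50 mM sodium phosphate buffer, pH 6.8, enzyme final 0.5 mg/mL, 25 °C. Compounds dissolved in DMSO (2.0% final); DMSO-only controls run. Dopachrome formation followed at 475 nm for 1 min. IC50 interpolated from dose–response curves; means of three experiments.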

SMILES | IC50 [µM]
O=c1cc(O)[nH]c(=O)[nH]1 [Barbituric acid] | > 200
COCCCCOc1ccc(Cc2c(O)[nH]c(=S)[nH]c2=O)cc1 [5-(4-(4-Methoxybutoxy)benzyl)-2-thioxodihydropyrimidine-4,6(1H,5H)-dione] | > 200
CCCCOCCOc1ccc(Cc2c(O)[nH]c(=O)[nH]c2=O)cc1 [5-(4-(2-Butoxyethoxy)benzyl)pyrimidine-2,4,6(1H,3H,5H)-trione] | > 200
O=c1[nH]c(O)c(Cc2ccc(OCCO)cc2)c(=O)[nH]1 [5-(4-(2-Hydroxyethoxy)benzyl)pyrimidine-2,4,6(1H,3H,5H)-trione] | > 200
COCCOc1ccc(Cc2c(O)[nH]c(=O)[nH]c2=O)cc1 [5-(4-(2-Methoxyethoxy)benzyl)pyrimidine-2,4,6(1H,3H,5H)-trione] | > 200
Oc1cc(O)nc(S)n1 [Thiobarbituric] | > 200
O=c1[nH]c(O)c(Cc2ccc(O)cc2)c(=O)[nH]1 [5-(4-Hydroxybenzyl)pyrimidine-2,4,6(1H,3H,5H)-trione] | > 200
COCCOCCOc1ccc(Cc2c(O)[nH]c(=O)[nH]c2=O)cc1 [5-(4-(2-(2-Methoxyethoxy)ethoxy)benzyl)pyrimidine-2,4,6(1H,3H,5H)trione] | > 200
